pEC50, pIC50: −log10 of the molar value. In brackets after ≈: the same amount, converted by molar mass.
How the values were obtained:
DNA gyrase = DNA gyrase (Escherichia coli, UniProt P0AES4+P0AES6); test: Inhibition of Escherichia coli DNA gyrase after 1 hr by agarose gel electrophoresis; format: protein-complex assay
[1] = Inhibition of Escherichia coli DNA topoisomerase 4 using kDNA as substrate after 1 hr by agarose gel electrophoresis
In short: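 E. coli topoisomerase IV decatenation kit: kDNA (0.5 µg) with 1 U enzyme in supplied buffer plus varying compound levels, 37 °C for 1 h. Stopped as for the gyrase assay, then 1% agarose in TAE, 1.5 h at 80 V, ethidium bromide. IC50 = concentration blocking 50% conversion to decatenated minicircles, by gel densitometry.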

Proteus mirabilis = test: Antimicrobial activity against Proteus mirabilis ATCC 12453 after 18 hrs by broth microdilution method; format: functional; settings: ATCC 12453, 18 h
Staphylococcus aureus [2] = test: Ratio of MBC for methicillin-susceptible Staphylococcus aureus ATCC 25923 to MIC for methicillin-susceptible Staphylococcus aureus ATCC 25923; format: functional
In short: (§1)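 MBC taken as lowest concentration giving >99.9% CFU reduction of the initial inoculum; value is MBC divided by MIC for the same strain.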

Bacillus cereus = test: Antimicrobial activity against Bacillus cereus ATCC 10876 after 18 hrs by broth microdilution method; format: functional; settings: ATCC 10876, 18 h
Staphylococcus aureus [3] = test: Ratio of MBC for Staphylococcus aureus Microbank 14001 to MIC for Staphylococcus aureus Microbank 14001; format: functional; in short: as §1
HEK293 = test: Cytotoxicity against HEK293 cells after 72 hrs by MTT assay; format: cell-based; settings: Homo sapiens, HEK293, 48 h; in the assay text read “48 hrs” for “72 hrs”
In short: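 HEK-293 (ATCC CRL-1573) in MEM with 10% FBS plus penicillin/streptomycin, seeded 3 x 10^5 cells/well, 24 h at 37 °C, 5% CO2. Treated with compounds diluted from 50 mg/mL DMSO stock into medium with 2% FBS for 48 h. Viability by MTT formazan readout; EC50 relative to control cells, mean ± SD of three independent experiments.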

[4] = tested on: Staphylococcus epidermidis; test: Antimicrobial activity against Staphylococcus epidermidis ATCC 12228 after 18 hrs by broth microdilution method; format: functional; settings: ATCC 12228, 18 h
Escherichia coli = test: Antimicrobial activity against Escherichia coli ATCC 25922 after 18 hrs by broth microdilution method; format: functional; settings: ATCC 25922, 18 h
Staphylococcus aureus [5] = test: Antimicrobial activity against Staphylococcus aureus Microbank 14001 after 18 hrs by broth microdilution method; format: functional; settings: Microbank 14001, 18 h
Bacillus subtilis = test: Antimicrobial activity against Bacillus subtilis […] after 18 hrs by broth microdilution method; format: functional
Staphylococcus aureus [6] = test: Ratio of MBC for methicillin-susceptible Staphylococcus aureus ATCC 6538 to MIC for methicillin-susceptible Staphylococcus aureus ATCC 6538; format: functional; in short: as §1
Klebsiella pneumoniae = test: Antimicrobial activity against Klebsiella pneumoniae ATCC 13883 after 18 hrs by broth microdilution method; format: functional; settings: ATCC 13883, 18 h
Pseudomonas aeruginosa [7] = test: Antimicrobial activity against Pseudomonas aeruginosa ATCC 9027 after 18 hrs by broth microdilution method; format: functional; settings: ATCC 9027, 18 h
Staphylococcus aureus [8] = test: Antimicrobial activity against methicillin-susceptible Staphylococcus aureus ATCC 25923 after 18 hrs by broth microdilution method; format: functional; settings: ATCC 25923, 18 h
Micrococcus luteus = test: Antimicrobial activity against Micrococcus luteus ATCC 10240 after 18 hrs by broth microdilution method; format: functional; settings: ATCC 10240, 18 h
Staphylococcus aureus [9] = test: Antimicrobial activity against methicillin-susceptible Staphylococcus aureus ATCC 6538 after 18 hrs by broth microdilution method; format: functional; settings: ATCC 6538, 18 h
Staphylococcus aureus [10] = test: Ratio of ciprofloxacin MIC to compound MIC for methicillin-susceptible Staphylococcus aureus ATCC 25923; format: functional
Staphylococcus aureus [11] = test: Ratio of ciprofloxacin MIC to compound MIC for methicillin-susceptible Staphylococcus aureus ATCC 6538; format: functional
Pseudomonas aeruginosa [12] = test: Ratio of ciprofloxacin MIC to compound MIC for Pseudomonas aeruginosa ATCC 9027; format: functional
Staphylococcus aureus [13] = test: Ratio of vancomycin MIC to compound MIC for Staphylococcus aureus Microbank 14001; format: functional

Row | Structure (SMILES) | pIC50 (DNA gyrase) | pIC50 [1] | MIC (Proteus mirabilis) | MIC (Bacillus cereus) | MIC [4] | MIC (Escherichia coli) | MIC (Staphylococcus aureus [5]) | MIC (Bacillus subtilis) | MIC (Klebsiella pneumoniae) | MIC (Pseudomonas aeruginosa [7]) | MIC (Staphylococcus aureus [8]) | MIC (Micrococcus luteus) | MIC (Staphylococcus aureus [9]) | Ratio (Staphylococcus aureus [2]) | Ratio (Staphylococcus aureus [3]) | pEC50 (HEK293) | Ratio (Staphylococcus aureus [6]) | Ratio (Staphylococcus aureus [11]) | also measured
1 | O=C(O)c1cn(C2CC2)c2cc(N3CCN(Cn4nc(-c5cccc(O)c5)n(-c5cccc(I)c5)c4=S)CC3)c(F)cc2c1=O | 5.01 | 4.11 | – | – | – | – | – | – | – | – | – | – | – | – | – | – | – | – | –
2 | O=C(O)c1cn(C2CC2)c2cc(N3CCN(Cn4nc(-c5ccc(O)cc5)n(-c5ccc(F)cc5)c4=S)CC3)c(F)cc2c1=O | – | – | 0.048 µM (≈ 0.0303 µg/mL) | 0.095 µM (≈ 0.0599 µg/mL) | 0.095 µM (≈ 0.0599 µg/mL) | 0.024 µM (≈ 0.0151 µg/mL) | 0.19 µM (≈ 0.12 µg/mL) | 0.048 µM (≈ 0.0303 µg/mL) | 0.19 µM (≈ 0.12 µg/mL) | 0.38 µM (≈ 0.24 µg/mL) | 0.19 µM (≈ 0.12 µg/mL) | 1.55 µM (≈ 0.978 µg/mL) | 0.19 µM (≈ 0.12 µg/mL) | <=4 | <=4 | 3.97 | <=4 | – | Ratio (Staphylococcus aureus [10]): 16
3 | CCCc1nn(CN2CCN(c3cc4c(cc3F)c(=O)c(C(=O)O)cn4C3CC3)CC2)c(=S)n1-c1cccc(I)c1 | 5.20 | 3.81 | – | – | – | – | – | – | – | – | – | – | – | – | – | – | – | – | –
4 | O=C(O)c1cn(C2CC2)c2cc(N3CCN(Cn4nc(-c5cccc(O)c5)n(-c5cc(Cl)cc(Cl)c5)c4=S)CC3)c(F)cc2c1=O | 5.22 | 4.10 | – | – | – | – | – | – | – | – | – | – | – | – | – | – | – | – | –

The remaining compounds from weak to strong by MIC (Proteus mirabilis), led by results:

Row | pIC50 (DNA gyrase) | pIC50 [1] | MIC (Proteus mirabilis) | MIC (Bacillus cereus) | MIC [4] | MIC (Escherichia coli) | MIC (Staphylococcus aureus [5]) | MIC (Bacillus subtilis) | MIC (Klebsiella pneumoniae) | MIC (Pseudomonas aeruginosa [7]) | MIC (Staphylococcus aureus [8]) | MIC (Micrococcus luteus) | MIC (Staphylococcus aureus [9]) | Structure (SMILES) | Ratio (Staphylococcus aureus [2]) | Ratio (Staphylococcus aureus [3]) | pEC50 (HEK293) | Ratio (Staphylococcus aureus [6]) | Ratio (Staphylococcus aureus [11]) | also measured
5 | – | 4.10 | 0.045 µM (≈ 0.0149 µg/mL) | 0.36 µM (≈ 0.119 µg/mL) | 1.48 µM (≈ 0.49 µg/mL) | 0.024 µM (≈ 0.00795 µg/mL) | – | 0.09 µM (≈ 0.0298 µg/mL) | 0.36 µM (≈ 0.119 µg/mL) | 0.72 µM (≈ 0.239 µg/mL) | 2.96 µM (≈ 0.981 µg/mL) | 5.88 µM (≈ 1.95 µg/mL) | 0.72 µM (≈ 0.239 µg/mL) | O=C(O)c1cn(C2CC2)c2cc(N3CCNCC3)c(F)cc2c1=O [CIPROFLOXACIN] | – | – | – | – | – | –
6 | – | – | 0.023 µM (≈ 0.0151 µg/mL) | 0.091 µM (≈ 0.0598 µg/mL) | 0.046 µM (≈ 0.0302 µg/mL) | 0.011 µM (≈ 0.00722 µg/mL) | 0.091 µM (≈ 0.0598 µg/mL) | 0.011 µM (≈ 0.00722 µg/mL) | 0.023 µM (≈ 0.0151 µg/mL) | 0.023 µM (≈ 0.0151 µg/mL) | 0.36 µM (≈ 0.236 µg/mL) | 1.49 µM (≈ 0.979 µg/mL) | 0.091 µM (≈ 0.0598 µg/mL) | COc1ccc(Cn2c(-c3ccccc3O)nn(CN3CCN(c4cc5c(cc4F)c(=O)c(C(=O)O)cn5C4CC4)CC3)c2=S)cc1 | <=4 | <=4 | 4.10 | <=4 | 8 | Ratio (Pseudomonas aeruginosa [12]): 31
7 | – | – | 0.023 µM (≈ 0.0151 µg/mL) | 0.18 µM (≈ 0.118 µg/mL) | 0.091 µM (≈ 0.0598 µg/mL) | 0.011 µM (≈ 0.00722 µg/mL) | 0.046 µM (≈ 0.0302 µg/mL) | 0.091 µM (≈ 0.0598 µg/mL) | 0.091 µM (≈ 0.0598 µg/mL) | 0.18 µM (≈ 0.118 µg/mL) | 0.18 µM (≈ 0.118 µg/mL) | 1.49 µM (≈ 0.979 µg/mL) | 0.091 µM (≈ 0.0598 µg/mL) | COc1ccc(Cn2c(-c3cccc(O)c3)nn(CN3CCN(c4cc5c(cc4F)c(=O)c(C(=O)O)cn5C4CC4)CC3)c2=S)cc1 | <=4 | <=4 | 4.20 | <=4 | 8 | Ratio (Staphylococcus aureus [13]): 15; Ratio (Staphylococcus aureus [10]): 16
8 | – | – | 0.023 µM (≈ 0.0148 µg/mL) | 0.093 µM (≈ 0.06 µg/mL) | 0.046 µM (≈ 0.0297 µg/mL) | 0.011 µM (≈ 0.00709 µg/mL) | 0.046 µM (≈ 0.0297 µg/mL) | 0.011 µM (≈ 0.00709 µg/mL) | 0.093 µM (≈ 0.06 µg/mL) | 0.046 µM (≈ 0.0297 µg/mL) | 0.76 µM (≈ 0.49 µg/mL) | 0.76 µM (≈ 0.49 µg/mL) | 0.19 µM (≈ 0.122 µg/mL) | O=C(O)c1cn(C2CC2)c2cc(N3CCN(Cn4nc(-c5ccccc5O)n(Cc5ccc(F)cc5)c4=S)CC3)c(F)cc2c1=O | <=4 | <=4 | – | <=4 | – | Ratio (Staphylococcus aureus [13]): 15
9 | – | – | 0.023 µM (≈ 0.0148 µg/mL) | 0.19 µM (≈ 0.122 µg/mL) | 0.37 µM (≈ 0.238 µg/mL) | 0.012 µM (≈ 0.00771 µg/mL) | 0.093 µM (≈ 0.0598 µg/mL) | 0.023 µM (≈ 0.0148 µg/mL) | 0.093 µM (≈ 0.0598 µg/mL) | 0.023 µM (≈ 0.0148 µg/mL) | 0.76 µM (≈ 0.488 µg/mL) | 1.52 µM (≈ 0.977 µg/mL) | 0.19 µM (≈ 0.122 µg/mL) | COc1ccc(-n2c(-c3ccc(O)cc3)nn(CN3CCN(c4cc5c(cc4F)c(=O)c(C(=O)O)cn5C4CC4)CC3)c2=S)cc1 | <=4 | <=4 | 3.98 | <=4 | – | Ratio (Pseudomonas aeruginosa [12]): 31
10 | – | – | 0.006 µM (≈ 0.00387 µg/mL) | 0.093 µM (≈ 0.06 µg/mL) | 0.19 µM (≈ 0.122 µg/mL) | 0.006 µM (≈ 0.00387 µg/mL) | 0.37 µM (≈ 0.239 µg/mL) | 0.023 µM (≈ 0.0148 µg/mL) | 0.046 µM (≈ 0.0297 µg/mL) | 0.093 µM (≈ 0.06 µg/mL) | 0.37 µM (≈ 0.239 µg/mL) | 0.76 µM (≈ 0.49 µg/mL) | 0.093 µM (≈ 0.06 µg/mL) | O=C(O)c1cn(C2CC2)c2cc(N3CCN(Cn4nc(-c5cccc(O)c5)n(Cc5ccc(F)cc5)c4=S)CC3)c(F)cc2c1=O | <=4 | <=4 | 4.16 | <=4 | 8 | –
